# Legend:
# Type in all cases: functional
# Settings in all cases: read-out: GI
# DU-145 = assay: Antitumor activity against human DU-145 cells assessed as growth inhibition at 10 uM relative to control
# Outline: (§1)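 After drug addition, plates were incubated 48 h at 37 °C under 5% CO2. Adherent cells were fixed with cold TCA (10% final, 60 min, 4 °C) and suspension cells with 16% final TCA. Staining used 0.4% SRB in 1% acetic acid, solubilized in 10 mM trizma, read at A515. Percent growth was calculated from time-zero, control and treated absorbances.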
# NCI/ADR-RES = assay: Antitumor activity against human NCI-ADR-RES cells assessed as growth inhibition at 10 uM relative to control; outline: as §1
# 786-0 = assay: Antitumor activity against human 786-0 cells assessed as growth inhibition at 10 uM relative to control; outline: as §1
# SNB-75 = assay: Antitumor activity against human SNB-75 cells assessed as growth inhibition at 10 uM relative to control
# Outline: (§2)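 Drug exposure 48 h at 37 °C, 5% CO2. Adherent cells fixed with cold TCA (10% final), suspension cells with TCA (16% final). Stained with 0.4% SRB in 1% acetic acid, dissolved in 10 mM Tris, A515. Growth relative to time-zero and untreated control.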
# UACC-62 = assay: Antitumor activity against human UACC-62 cells assessed as growth inhibition at 10 uM relative to control; outline: as §2
# SK-MEL-2 = assay: Antitumor activity against human SK-MEL-2 cells assessed as growth inhibition at 10 uM relative to control; outline: as §1
# RXF 393 = assay: Antitumor activity against human RXF 393 cells assessed as growth inhibition at 10 uM relative to control; outline: as §1
# MDA-MB-231 = assay: Antitumor activity against human MDA-MB-231 cells assessed as growth inhibition at 10 uM relative to control; outline: as §1
# SK-MEL-5 = assay: Antitumor activity against human SK-MEL-5 cells assessed as growth inhibition at 10 uM relative to control; outline: as §2
# SF-295 = assay: Antitumor activity against human SF-295 cells assessed as growth inhibition at 10 uM relative to control; outline: as §1
# SW-620 = assay: Antitumor activity against human SW-620 cells assessed as growth inhibition at 10 uM relative to control; outline: as §2
# MDA-MB-468 = assay: Antitumor activity against human MDA-MB-468 cells assessed as growth inhibition at 10 uM relative to control; outline: as §1
# HL-60 = assay: Antitumor activity against human HL-60 cells assessed as growth inhibition at 10 uM relative to control; outline: as §1
# RPMI-8226 = assay: Antitumor activity against human RPMI-8226 cells assessed as growth inhibition at 10 uM relative to control; outline: as §1
# SF-268 = assay: Antitumor activity against human SF-268 cells assessed as growth inhibition at 10 uM relative to control; outline: as §1
# MCF7 = assay: Antitumor activity against human MCF7 cells assessed as growth inhibition at 10 uM relative to control; outline: as §1
# HT-29 = assay: Antitumor activity against human HT-29 cells assessed as growth inhibition at 10 uM relative to control; outline: as §1
# IGROV-1 = assay: Antitumor activity against human IGROV-1 cells assessed as growth inhibition at 10 uM relative to control; outline: as §1
# HCT-15 = assay: Antitumor activity against human HCT-15 cells assessed as growth inhibition at 10 uM relative to control; outline: as §1
# SF-539 = assay: Antitumor activity against human SF-539 cells assessed as growth inhibition at 10 uM relative to control; outline: as §1
# A549 = assay: Antitumor activity against human A549 cells assessed as growth inhibition at 10 uM relative to control; outline: as §1
# COLO 205 = assay: Antitumor activity against human COLO 205 cells assessed as growth inhibition at 10 uM relative to control; outline: as §1
# LOX IMVI = assay: Antitumor activity against human LOX IMVI cells assessed as growth inhibition at 10 uM relative to control; outline: as §1
# U-251 = assay: Antitumor activity against human U-251 cells assessed as growth inhibition at 10 uM relative to control; outline: as §2
# SN12C = assay: Antitumor activity against human SN12C cells assessed as growth inhibition at 10 uM relative to control; outline: as §2
# HOP-62 = assay: Antitumor activity against human HOP-62 cells assessed as growth inhibition at 10 uM relative to control; outline: as §1
# CCRF-CEM = assay: Antitumor activity against human CCRF-CEM cells assessed as growth inhibition at 10 uM relative to control; outline: as §1
# NCI-H226 = assay: Antitumor activity against human NCI-H226 cells assessed as growth inhibition at 10 uM relative to control; outline: as §1
# ACHN = assay: Antitumor activity against human ACHN cells assessed as growth inhibition at 10 uM relative to control; outline: as §1
# UO-31 = assay: Antitumor activity against human UO-31 cells assessed as growth inhibition at 10 uM relative to control; outline: as §2
# MDA-MB-435 = assay: Antitumor activity against human MDA-MB-435 cells assessed as growth inhibition at 10 uM relative to control; outline: as §1
# CAKI-1 = assay: Antitumor activity against human CAKI-1 cells assessed as growth inhibition at 10 uM relative to control; outline: as §1
# HCT-116 = assay: Antitumor activity against human HCT-116 cells assessed as growth inhibition at 10 uM relative to control; outline: as §1
# NCI-H522 = assay: Antitumor activity against human NCI-H522 cells assessed as growth inhibition at 10 uM relative to control; outline: as §1
# A498 = assay: Antitumor activity against human A498 cells assessed as growth inhibition at 10 uM relative to control; outline: as §1
# K562 = assay: Antitumor activity against human K562 cells assessed as growth inhibition at 10 uM relative to control; outline: as §1
# Malme-3M = assay: Antitumor activity against human Malme-3M cells assessed as growth inhibition at 10 uM relative to control; outline: as §1
# MOLT-4 = assay: Antitumor activity against human MOLT-4 cells assessed as growth inhibition at 10 uM relative to control; outline: as §1
# OVCAR-8 = assay: Antitumor activity against human OVCAR-8 cells assessed as growth inhibition at 10 uM relative to control; outline: as §1
# T47D = assay: Antitumor activity against human T47D cells assessed as growth inhibition at 10 uM relative to control; outline: as §2
# NCI-H23 = assay: Antitumor activity against human NCI-H23 cells assessed as growth inhibition at 10 uM relative to control; outline: as §1
# TK-10 = assay: Antitumor activity against human TK-10 cells assessed as growth inhibition at 10 uM relative to control; outline: as §2
# Hs-578T = assay: Antitumor activity against human Hs-578T cells assessed as growth inhibition at 10 uM relative to control; outline: as §1
# SR = assay: Antitumor activity against human SR cells assessed as growth inhibition at 10 uM relative to control; outline: as §2
# SK-OV-3 = assay: Antitumor activity against human SK-OV-3 cells assessed as growth inhibition at 10 uM relative to control; outline: as §2
# HOP-92 = assay: Antitumor activity against human HOP-92 cells assessed as growth inhibition at 10 uM relative to control; outline: as §1
structure (smiles),measurement,setting,value
N#Cc1c(-c2ccc(Cl)cc2)nc(N/N=C/c2cccc(O)c2)nc1N1CCOCC1,inhibition of growth at 10 µM,DU-145,36.6%
same,inhibition of growth at 10 µM,NCI/ADR-RES,35.1%
same,inhibition of growth at 10 µM,786-0,35.7%
same,inhibition of growth at 10 µM,SNB-75,53.9%
same,inhibition of growth at 10 µM,UACC-62,< 1%
same,inhibition of growth at 10 µM,SK-MEL-2,< 1%
same,inhibition of growth at 10 µM,RXF 393,< 1%
same,inhibition of growth at 10 µM,MDA-MB-231,< 1%
same,inhibition of growth at 10 µM,SK-MEL-5,23.5%
same,inhibition of growth at 10 µM,SF-295,< 1%
same,inhibition of growth at 10 µM,SW-620,35.2%
same,inhibition of growth at 10 µM,MDA-MB-468,12.6%
same,inhibition of growth at 10 µM,HL-60,33.4%
same,inhibition of growth at 10 µM,RPMI-8226,62.6%
same,inhibition of growth at 10 µM,SF-268,18.1%
same,inhibition of growth at 10 µM,MCF7,< 39.9%
same,inhibition of growth at 10 µM,HT-29,30.2%
same,inhibition of growth at 10 µM,IGROV-1,35.1%
same,inhibition of growth at 10 µM,HCT-15,55.3%
same,inhibition of growth at 10 µM,SF-539,32.2%
same,inhibition of growth at 10 µM,A549,27.3%
same,inhibition of growth at 10 µM,COLO 205,14.8%
same,inhibition of growth at 10 µM,LOX IMVI,38.2%
same,inhibition of growth at 10 µM,U-251,14.2%
same,inhibition of growth at 10 µM,SN12C,21.7%
same,inhibition of growth at 10 µM,HOP-62,21.2%
same,inhibition of growth at 10 µM,CCRF-CEM,63.8%
same,inhibition of growth at 10 µM,NCI-H226,36.7%
same,inhibition of growth at 10 µM,ACHN,39.1%
same,inhibition of growth at 10 µM,UO-31,64.3%
same,inhibition of growth at 10 µM,MDA-MB-435,13%
same,inhibition of growth at 10 µM,CAKI-1,29.9%
same,inhibition of growth at 10 µM,HCT-116,42.1%
same,inhibition of growth at 10 µM,NCI-H522,25.2%
same,inhibition of growth at 10 µM,A498,24.9%
same,inhibition of growth at 10 µM,K562,54.9%
same,inhibition of growth at 10 µM,Malme-3M,< 1%
same,inhibition of growth at 10 µM,MOLT-4,60.2%
same,inhibition of growth at 10 µM,OVCAR-8,34.6%
same,inhibition of growth at 10 µM,T47D,35.4%
same,inhibition of growth at 10 µM,NCI-H23,< 1%
same,inhibition of growth at 10 µM,TK-10,21%
same,inhibition of growth at 10 µM,Hs-578T,10.6%
same,inhibition of growth at 10 µM,SR,95.3%
same,inhibition of growth at 10 µM,SK-OV-3,< 1%
same,inhibition of growth at 10 µM,HOP-92,36.7%
